# Rows were chosen to be rich in hits. Some 4.9% of all compounds tested hit in one or more screens of this group.
# STAT3 activator = STAT3 signaling activation | activation (% of control), % at 5.6 µM | AID 871 | U3A cells, IL-6 STAT3-luciferase reporter, luminescence; 100% = signal with IL-6 EC80 alone | 190,000 tested, 0.91% active;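 active = activation above the screen-wide mean of compound activation plus 3 SD, cut at about 130% in these data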;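 also: 0% = background luminescence of wells with medium and substrate only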
#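 Material: STAT1-lacking human U3A cells, STAT3 luciferase reporter | Benchmarks: IL-6-only wells as 100% reference | Probe or stimulus: IL-6 (33 ng/mL) | Timing: Compound 1 h, then IL-6 6 h at 37 °C | Detection: Luminescence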
# NF-kB expr up = compounds increasing NF-kB expression in human neuronal cells | NF-kB reporter expression; hits give high values | fold change at 12.5 µM | 190,000 tested, 1.6% active; in the data active = fold change above about 3.3
# APP 5'UTR act = activates APP 5'UTR luciferase reporter; SH-SY5Y APP 5'UTR luciferase reporter, luminescence; zero percent = DMSO vehicle wells; activation, % at 2 µM; 190,000 tested, 1% active; AID 1276;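 active = activation above a set limit, based on mean plus 3 SD of controls, cut at about 140% in these data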
# STAT1 act = activators of IFN-gamma induced STAT1 signaling; activation (% of control), % at 5.5 µM; NIH 3T3 STAT1-luciferase reporter, luminescence; 100% = IFN-gamma alone, no compound; 200,000 tested, 2.6% active;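 active = activation above the screen-wide mean activation plus 3 SD, cut at about 130% in these data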;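 also: raw ratio to IFN-gamma control signal so 100% means no change and 0% no light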
# STAT3 inh = reduces IL-6 driven STAT3 reporter signal; 190,000 tested, 0.89% active; inhibition, % at 5.5 µM; U3A cells, IL-6 STAT3-luciferase reporter, luminescence; host cell line lacks STAT1;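 active = inhibition above the mean inhibition across all screened compounds plus 3 SD, cut at about 44% in these data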;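 also: 0% = DMSO only wells and 100% = 100 µM nifuroxazide control wells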
# STAT1 blocker = STAT1 signaling inhibition | NIH 3T3 STAT1-luciferase reporter, IFN-gamma, luminescence | inhibition, % at 5.5 µM | 200,000 tested, 0.35% active;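 active = inhibition above a set limit, the mean inhibition across all tested compounds plus 3 SD, cut at about 34% in these data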;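 also: 0% = IFN-gamma with DMSO and 100% = IFN-gamma with 300 µM nifuroxazide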
# * marks the source's active call; other numbers are inactive results; nt = no result shown.
SMILES,STAT3 activator,NF-kB expr up,APP 5'UTR act,STAT1 act,STAT3 inh,STAT1 blocker
O=C(CNCCO)N1CCc2ccccc21,113,1.2,-9,99,-12,1
CCOc1ccc(-n2c(SCc3ccc([N+](=O)[O-])cc3)nnc2-c2ccc(OC)cc2)cc1,105,0.61,10,105,-3,-6
COC(=O)c1[nH]c2ccc(C)cc2c1NC(=O)CN1CCCc2ccccc21,135*,0.75,14,92,-40,9
CC(=O)c1cnc2cc(-c3ccc(C)cc3)nn2c1C,101,6.6*,60,137*,2,-41
COc1ccccc1C(=O)O/N=C(\N)c1ccccc1Cl,109,2.7,49,139*,-11,-44
O=C(CCSc1ccccc1)N1CCCC1,104,2.2,76,134*,2,-40
Cn1c(=O)n(C)c2cc(/C=N/NC(=O)c3ccncc3)ccc21,96,1,18,95,7,4
C#Cc1ccc(C(=O)Nc2ccc(N3CCC(C)CC3)c(C(N)=O)c2)cc1,100,1,15,99,2,1
CC(=O)Nc1ccc(S(=O)(=O)NC(C)C(=O)NCCc2ccc(F)cc2)cc1 (stereo not given),102,1.1,-6,97,-1,3
CC(=O)n1nc(-c2ccccc2)nc1NCc1ccc(N(C)C)cc1,105,2.7,60,142*,-1,-49
Cc1ccc(C)c2[nH]c(=O)c(C(c3nnnn3C(C)(C)C)N3CC=C(c4ccc(F)cc4)CC3)cc12 (stereo not given),106,0.88,0,69,-10,35*
CC(C)c1ccc(CNC(=O)C(=O)NCC2CCCO2)cc1 (stereo not given),110,1.3,13,98,-9,0
CC(C)c1cc(C(=O)OCC(=O)NC(=O)NCc2ccco2)c(O)c(C(C)C)c1,111,1.1,-5,107,-9,-8
COc1ccc2c(=O)c(-c3ccccc3)coc2c1,76,7.3*,158*,130*,31,-34
O=[N+]([O-])c1ccccc1/C=N/NC1=NCCCCC1,114,2.1,37,133*,-17,-36
Cc1nnsc1NC(=O)OCc1ccc(Cl)cc1Cl,86,0.96,10,97,27,3
O=S1(=O)C=C(SCc2cccc(Cl)c2)Nc2ccccc21,91,1.1,-1,98,14,2
CC(C)c1ccc(S(=O)(=O)/N=C2/C=C(Sc3ncn[nH]3)C(=O)c3ccccc32)cc1,152*,0.55,-34,90,-59,11
O=C(Nc1ccc2c(c1)CCC2)c1ccc(Br)o1,93,3.3,116,120,14,-21
O=C1C2C(C(=O)N1c1ccccc1)N1CCCN1C2c1ccccc1 (stereo not given),107,1.1,8,86,-9,15
Cc1ccsc1/C=N/Nc1nc(Cl)c(Cl)cc1Cl,117,1.1,28,126,-18,-30
C/C(=N\Nc1cccc2cccnc12)c1ccc[nH]1,115,1.3,206*,113,-17,-17
Cc1cc(C(=O)NCCc2ccccc2)ccc1[N+](=O)[O-],106,2.2,85,134*,-2,-38
O=C(/C=C\c1ccccc1)Nc1nccs1,81,6.5*,168*,118,25,-19
Cc1ccc(-c2cc(-c3ccccc3Cl)[nH]n2)c(O)c1,118,9.8*,171*,102,-18,-3
SMILES,STAT3 activator,NF-kB expr up,APP 5'UTR act,STAT1 act,STAT3 inh,STAT1 blocker
COc1ccc2c(c1OC)C(=O)N1N=C(c3ccc(O)cc3)CC21 (stereo not given),97,1.3,4,95,12,12
Clc1ccc(Br)cc1-c1nc(-c2cccnc2)no1,141*,nt,10,105,-43,-6
CC1(C)Nc2ccccc2N(Cc2ccc([N+](=O)[O-])cc2)C1=O,100,1.1,16,103,-1,-3
Nc1nonc1-c1nc2ccccc2n1Cc1ccc(F)cc1Cl,161*,0.95,8,135*,-72,-38
O=C(NC(=S)NCc1cccnc1)c1cc2ccccc2o1,96,1.2,-15,105,10,-3
CCOC(=O)C1(Cc2ccccc2Cl)CCN(C(=O)CCn2ccnc2C)CC1,99,2,7,119,6,-21
CS(=O)c1ccccc1-c1nc(-c2ccc(Cl)cc2)no1 (stereo not given),92,2.1,34,138*,11,-42
Cc1cc2c(nc1C)CCCN2C[C@@H](C)O/N=C1/[C@H]2CCn3c(=O)n(-c4ccccc4)c(=O)n3[C@H]2[C@H](O)[C@@H]2O[C@H]12,103,3.4*,-11,100,-6,0
CCN(CC(=O)Nc1cc(C)nn1-c1nc(C)cc(C)n1)Cc1ccccc1,101,0.84,6,103,-4,-3
COCCn1nnnc1C(c1cc2cc(C)ccc2[nH]c1=O)N1CCCCCC1 (stereo not given),112,1.1,8,100,-6,0
CC(C)n1c(Oc2ccc(F)cc2)nc2c1c(=O)n(C)c(=O)n2C,103,1.1,0,92,6,9
COc1ccc(-c2c(C)nn3c(N)c(C#N)cnc23)cc1OC,118,1.2,-6,137*,-13,-42
Cc1ccc2[nH]c(-c3ccccc3)cc(=O)c2c1,88,6*,-91,126,15,-29
COc1ccc(C(=O)Nc2ccc(N3CCCC3)cc2)cc1,89,1.6,20,101,18,-1
Clc1ccc2nc(CSCc3ccccc3)cn2c1,97,1.2,139*,145*,6,-50
Clc1ccc(-c2nc(C3CCCCC3)no2)cc1,99,1.9,108,132*,12,-36
CC(=O)c1cccc(NC(=O)C2C3C=CC(C3)C2C(=O)O)c1 (stereo not given),100,1.1,-1,98,2,0
CCc1ccc(OCC(=O)N(CC)CC)cc1,98,1.2,16,108,6,-9
CN(C)S(=O)(=O)c1cccc(C(=O)N(Cc2ccc(F)cc2)Cc2ccco2)c1,101,0.98,-14,97,3,8
C(=N\Nc1nc2ccccc2[nH]1)/c1c[nH]c2ccccc12,112,3.3,52,130*,-15,-33
CC(C)N(C)S(=O)(=O)c1ccc(Cl)c(C(=O)O)c1,105,1,38,105,-5,-8
O=C(O)c1cccc(-c2nc3ccccc3[nH]2)c1,44,1.7,15,50,65*,55*
CC(C)NC(=O)c1cc(-c2ccc(Br)cc2)on1,93,4.9*,115,150*,8,-55
Cc1cc(SCC(=O)Nc2cccc(S(=O)(=O)NC3=NCCCCC3)c2)c(C)cc1Br,102,3.4*,14,100,7,0
CN1C2CCC1/C(=C\c1ccccc1F)C(=O)/C2=C/c1ccccc1F,97,1.1,0,77,2,24

# Compound activity deposited in PubChem BioAssay by several laboratories.
